Experiments:
Assay type in all cases: microsomes
Conditions in all cases: Microsome
Capra hircus [1] = species on record: Capra hircus; test: Induction of magnesium independent calcium-transporting ATPase activity in goat spermatozoa microsomal membranes at 20 ug by spectrophotometry in presence of 300 uM of calcium channel blocker verapamil
How it was run: (§1)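 The compound (20 µg) was added together with a fixed concentration of the blocker. Reactions were stopped with 7% ice-cold TCA and read spectrophotometrically. Ca2+-dependent activity (+Ca2+ minus −Ca2+) is given as percent stimulation or inhibition, averaged over four assays.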

Capra hircus [2] = species on record: Capra hircus; test: Induction of magnesium independent calcium-transporting ATPase activity in goat spermatozoa microsomal membranes at 20 ug by spectrophotometry in presence of 1 mM of calcium channel blocker orthovanadate; how it was run: as §1
Capra hircus [3] = species on record: Capra hircus; test: Induction of magnesium independent calcium-transporting ATPase activity in goat spermatozoa microsomal membranes at 70 nM by spectrophotometry
How it was run: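 Mg2+-independent Ca2+-ATPase in goat sperm microsomes (2 µg protein) was measured without blockers over varying compound concentrations. Incubation used 3 mM ATP in imidazole/sucrose buffer with EDTA and 2-mercaptoethanol, ±4 mM CaCl2, for 30 min at 37 °C, stopped with ice-cold 7% TCA and read spectrophotometrically. Activity is the difference between the +Ca2+ and −Ca2+ reactions.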

Capra hircus [4] = species on record: Capra hircus; test: Induction of magnesium independent calcium-transporting ATPase activity in goat spermatozoa microsomal membranes at 20 ug by spectrophotometry in presence of […] of calcium channel blocker thapsigargin; how it was run: as §1

SMILES | Activity (Capra hircus [1]) | Activity (Capra hircus [2]) | Activity (Capra hircus [3]) | Activity (Capra hircus [4])
CO[C@H]1O[C@H](CS(=O)(=O)C[C@H]2O[C@H](OC)[C@H](O)[C@@H](O)[C@@H]2O)[C@@H](O)[C@H](O)[C@@H]1O | -3% | 4% | 43% | -35%
CO[C@H]1O[C@H](CS(=O)(=O)C[C@H]2O[C@@H](OC)[C@H](O)[C@H](O)[C@@H]2O)[C@@H](O)[C@H](O)[C@@H]1O | -5% | -19% | 45% | -27%
CO[C@H]1O[C@H](CS(=O)(=O)C[C@H]2O[C@H](OC)[C@@H](O)[C@@H](O)[C@@H]2O)[C@@H](O)[C@H](O)[C@@H]1O | -2% | -27% | 49% | -29%
CO[C@H]1O[C@H](CS(=O)(=O)C[C@H]2O[C@H](OC)[C@H](O)[C@@H](O)[C@@H]2O)[C@@H](O)[C@H](O)[C@H]1O | -14% | -24% | 36% | -28%
CO[C@H]1O[C@H](CS(=O)(=O)C[C@H]2O[C@H](OC)[C@H](O)[C@@H](O)[C@H]2O)[C@@H](O)[C@H](O)[C@H]1O | -5% | -8% | 32% | -38%

Continued, values first:

Activity (Capra hircus [1]) | Activity (Capra hircus [2]) | Activity (Capra hircus [3]) | Activity (Capra hircus [4]) | SMILES
-9% | -17% | 30% | -31% | CO[C@H]1O[C@H](CS(=O)(=O)C[C@H]2O[C@H](OC)[C@H](O)[C@H](O)[C@@H]2O)[C@@H](O)[C@H](O)[C@H]1O
-8% | -21% | 30% | -33% | CO[C@@H]1O[C@H](CS(=O)(=O)C[C@H]2O[C@@H](OC)[C@H](O)[C@H](O)[C@@H]2O)[C@@H](O)[C@@H](O)[C@H]1O
-21% | -25% | 53% | -36% | CO[C@H]1O[C@H](CS(=O)(=O)C[C@H]2O[C@H](OC)[C@H](O)[C@@H](O)[C@H]2O)[C@@H](O)[C@H](O)[C@@H]1O

Reference: ChEMBL document CHEMBL1629510, “Efficient synthesis of (6-deoxy-glycopyranosid-6-yl) sulfone derivatives and their effect on Ca2+-ATPase” (Eur J Med Chem, 2010)
